The target in data set [1] is T1, Gamma-aminobutyric acid receptor subunit alpha-1/beta-3 (Rattus norvegicus) (UniProt P62813+P63079). The data set is described as follows: Positive allosteric modulator activity at rat alpha1beta3 GABA-A receptor expressed in Xenopus laevis oocytes assessed as increase in GABA-induced chloride current at 10 uM co-applied with GABA at concentration of EC3-5 at -60 mV holding potential by two-microelectrode voltage clamp method relative to control. The data set is classed as cell-based. Summed up:
(§1)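 α1 and β3 RNA mixed 1:1 (final 56 ng/μl); collagenase-defolliculated stage 5–6 Xenopus oocytes injected with 2.8 ng mRNA, kept 2–3 days at 18 °C. Two-electrode clamp at −60 mV, room temperature, electrodes 1–3 MΩ with 2 M KCl, NDE perfusion 6 mL/min. GABA titrated to 3–5% of maximal current, co-applied with compound (0.1% DMSO final) until peak response.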

Data set [2] can be described thus: Solubility of the compound in MeOH. The data set is classed as physicochemical.
Data set [3] can be described thus: Solubility of the compound at 30 uM in NDE medium containing 0.1% DMSO. The data set is classed as physicochemical.
Data set [4] addresses T1, Gamma-aminobutyric acid receptor subunit alpha-1/beta-3 (Rattus norvegicus). Nature of the data set: Positive allosteric modulator activity at rat alpha1beta3 GABA-A receptor expressed in Xenopus laevis oocytes assessed as increase in GABA-induced chloride current at 30 uM co-applied with GABA at concentration of EC3-5 at -60 mV holding potential by two-microelectrode voltage clamp method relative to control. The data set is classed as cell-based. Put shortly: as §1

A short description of data set [5]: Solubility of the compound in DMSO. Format: physicochemical.
The target in data set [6] is T1, Gamma-aminobutyric acid receptor subunit alpha-1/beta-3 (Rattus norvegicus). Nature of the data set: Positive allosteric modulator activity at rat alpha1beta3 GABA-A receptor expressed in Xenopus laevis oocytes assessed as increase in GABA-induced chloride current at 1 to 30 uM co-applied with GABA at concentration of EC3-5 at -60 mV holding potential by two-microelectrode voltage clamp method relative to control. The data set is classed as cell-based. Put shortly:
as §1

SMILES strings stand for the structures. The source made the active and inactive calls. No cut-off for these calls is given here.

Consider `COc1ccc(-n2nc3c4cc(OC)ccc4[nH]cc-3c2=O)cc1`, for which, in data set [1], the Efficacy stood at 1120%.

Turning to `Cc1ccc(-n2nc3c4cc(Cl)ccc4[nH]cc-3c2=O)cc1`, the Efficacy in data set [1] came to 372%.

Turning to `Cc1ccc(/N=N/c2c(C(=O)O)[nH]c3ccc(Cl)cc23)cc1`, the solubility result in data set [2], in data set [3] and in data set [5] was “Soluble” throughout. For the same compound, the Efficacy came to 1800% in data set [4] and 707% in data set [1]. In addition, in data set [6], the outcome was Active.

As for `COc1ccc(/N=N/c2c(C(=O)O)[nH]c3ccc(Cl)cc23)cc1`, the solubility entry in data set [2], in data set [3] and in data set [5] was “Soluble” in each case. In addition, the Efficacy was determined as 2000% in data set [4] and 919% in data set [1]. Moreover, the outcome in data set [6] was Active.

Take `COc1ccc2[nH]c(C(=O)O)c(/N=N/c3ccc(C)cc3)c2c1`: the solubility entry in data set [2], in data set [3] and in data set [5] was “Soluble” throughout. Further, the Efficacy in data set [4] came to 400%; in data set [1], 167%. For the same compound, the result in data set [6] was Active.

For the compound `COc1ccc2[nH]cc3c(=O)n(-c4ccc(C)cc4)nc-3c2c1`, the Efficacy in data set [1] turned out to be 719%.

With `O=C(O)c1[nH]c2ccc(Cl)cc2c1/N=N/c1ccc(Br)cc1`, the solubility result in data set [2], in data set [3] and in data set [5] was “Soluble” in each case. In data set [4], the Efficacy amounted to 3000%. Moreover, the outcome in data set [6] was Active.

Consider `COc1ccc(/N=N/c2c(C(=O)O)[nH]c3ccccc23)cc1`, for which the solubility entry in data set [2], in data set [3] and in data set [5] was “Soluble” in each case. Moreover, the Efficacy in data set [4] worked out at 200%.

`CCOC(=O)c1[nH]c2ccccc2c1/N=N/c1ccc(OC)cc1`: the result in data set [4] was inactive.

Consider `COc1ccc2[nH]c(C(=O)O)c(/N=N/c3ccc(Br)cc3)c2c1`, for which the solubility result in data set [2], in data set [3] and in data set [5] was “Soluble” in each case. Further, the Efficacy in data set [4] came to 830%. The result in data set [6] was Active.

For `COc1ccc(-n2nc3c4cc(Cl)ccc4[nH]cc-3c2=O)cc1`, the Efficacy in data set [1] stood at 1060%.

In the case of `COc1ccc(/N=N/c2c(C(=O)O)[nH]c3ccc(OC)cc23)cc1`, the solubility entry in data set [2], in data set [3] and in data set [5] was “Soluble” throughout. In addition, the Efficacy turned out to be 300% in data set [4] and 196% in data set [1].

With `CCOC(=O)c1[nH]c2ccc(Cl)cc2c1/N=N/c1ccc(OC)cc1`, the result in data set [4] was inactive.

Source of the values: ChEMBL document CHEMBL4364311, “Variations on a scaffold - Novel GABAA receptor modulators” (Eur J Med Chem, 2019).
